T cell HTS = T cell immune modulation candidate; 2C CD8+ T cell-vesicle binding, flow cytometry; stronger effect = lower value; response (vesicle binding), % at 7 µM; 330,000 tested, 0.068% active; AID 2052;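 active = response, share of CD8 T cells binding vesicles, and their 90th percentile fluorescence all below set limits, cut at about 80% in these data, passing the limit was not always enough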;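 note: values below 100% mean blocked vesicle binding to the CD8+ T cells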
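incubation = binding step 1.5 h, 37 °C, antibody labelling 20 min, ice | test system = 2C mouse CD8+ T cells | read-out basis = percent CD8+ FL2 mean versus row control | controls = Peptide-free naked vesicles (low) and QL9 vesicles with 0.7% DMSO vehicle (high) | detection = flow cytometry of vesicle-bound cells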
NALP1 inh = inhibitors of NALP1 inflammasome in yeast. S. cerevisiae NALP1/ASC/caspase-1 growth, X-gal OD620, 72 h. inhibition, % at 10 µM. 280,000 tested, 0.61% active. AID 2071; in the data active = inhibition mostly above about 24%, no sharp cut-off; inactive = mostly below about 32%
A1 inh = inhibitors of the anti-apoptotic protein A1, read as caspase activation; 330,000 tested, 0.066% active; AID 2462; MEF A1-2A-BIM cells, Caspase-Glo 3/7 luminescence, 3 h; percent of clofoctol response, vehicle zero; caspase activation, % (no concentration beside the values);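 active = over half of replicate activation scores above 10%, or exactly half above 10 with the replicate mean above 10; inconclusive = replicate mean below 10 yet half the replicates above 10; inactive = over half of replicates below 10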
NALP3 yeast inh = blocks the NALP3 inflammasome reconstituted in yeast; Yeast reconstituted NLRP3/ASC/caspase-1, beta-gal luminescence, 24 h; inhibition, % at 10 µM; 330,000 tested, 0.39% active; AID 2825;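 active = inhibition of 50% or more; inactive = inhibition below 50%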;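 note: plate controls were induced DMSO wells for no effect and uninduced yeast grown without galactose for full effect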
NALP3 confirm = confirmation of NALP3 inhibitors in yeast | shares compounds with NALP3 yeast inh | yeast expressing human NALP3, luminescence | inhibition, % at 10 µM | 1,300 tested, 81% active | AID 435006; in the data active = inhibition above about 48%
Casp1 ASC ctr = caspase-1-ASC yeast counter-screen hit. shares compounds with NALP3 yeast inh. yeast expressing Caspase-1-ASC, luminescence counter screen. inhibition, % at 10 µM. 1,000 tested, 66% active
NALP3 yeast rt = yeast NALP3 inhibition, confirmed on retest; shares compounds with NALP3 yeast inh; yeast expressing human NALP3, luminescence read-out; 1,000 tested, 53% active; AID 488794; inhibition, % at 10 µM
* marks the source's active call; other numbers are inactive results; i = inactive; u = inconclusive; x = not tested or not shown. Compounds with a hit are over-represented: about 1% of the library has one in this group of screens. Cut-off read from the data, not from the text of the source, unless noted: active = inhibition above about 50%; inactive = the rest.

SMILES	T cell HTS	NALP1 inh	A1 inh	NALP3 yeast inh	NALP3 confirm	Casp1 ASC ctr	NALP3 yeast rt
O=C(COC(=O)CCC1CCCC1)Nc1ccc(F)cc1	542	x	-2	-3	x	x	x
OC(CN1CCCCC1)Cn1c2ccccc2c2ccccc21 (stereo not given)	39	32	1	0	x	x	x
COc1ccccc1-c1nnc(-c2ccc(C)cc2)o1	194	x	-2	36	x	x	x
CCOc1ccc(NC(=O)c2ccc(NS(=O)(=O)c3cccs3)cc2)cc1	336	-1	0	12	x	x	x
CCOc1ccc(CCNC(=O)CCS(=O)(=O)c2ccc(Br)cc2)cc1OCC	147	20	0	31	x	x	x
CCc1ccc(OCC(=O)NCc2ccco2)c(Br)c1	372	18	0	51*	46	44	46
Cc1cccc(C)c1NC(=O)CNC(=O)c1cn(-c2ccccc2)nc1-c1ccccc1	284	15	0	-1	x	x	x
O=C(COC(=O)C1CC2C=CC1C2)NCc1ccco1 (stereo not given)	194	3	1	6	x	x	x
CC(C)(C)NC(=O)[C@]1(C)CCC[C@@]2(C)C3CC[C@@]4(C)C[C@]3(CCC21)CC4=O (stereo not given in full)	317	x	0	52*	42	44	42
N#Cc1nc(-c2cccs2)oc1NCCc1ccccc1	228	7	2	71*	77*	70*	63*
CCc1noc(C)c1C(=O)Nc1nc2c(C)cccc2s1	i	x	-1	59*	74*	69*	55*
COc1ccc(CNC(=O)c2oc3ccc(S(=O)(=O)N4CCOCC4)cc3c2C)cc1	273	-7	0	15	x	x	x
COc1ccc(C2(C)CC(C)(C)Nc3ccccc32)cc1 (stereo not given)	716	18	1	55*	51*	45	38
O=C(COc1ccc(F)cc1)Nc1cc(Cl)ccc1-n1cncn1	375	x	-1	63*	70*	56*	49
O=C(NCCN1CCN(Cc2ccc([N+](=O)[O-])cc2)CC1)C(=O)Nc1ccccc1	218	44	1	10	x	x	x
O=C(NCCCN1CCCCCC1)c1ccc(CS(=O)(=O)Cc2ccccc2F)o1	x	9	x	x	x	x	x
Cc1ccc(-c2csc(NC(=O)c3ccc(F)cc3)c2C(=O)O)cc1	99	46	-6	83*	91*	92*	38
O=C(COC(=O)c1cc(=O)[nH]c(=O)[nH]1)Nc1cccc(Cl)c1	738	x	0	-5	x	x	x
CCN(CC)c1ccc2c(O)cc(=O)oc2c1	199	0	0	3	x	x	x
S=C(Nc1ccc(Cl)c(Cl)c1)N1CCCC1	202	11	-1	16	x	x	x
O=C(Nc1cccc(Cl)c1)c1ccc2c(c1)OCCO2	253	23	-6	78*	92*	86*	76*
CCOC(=O)c1ccc(Nc2ncnc3c2cnn3C)cc1	469	4	0	20	x	x	x
COc1ccc(-c2cc3nc4n(c(=O)c3s2)CCC4)cc1	377	-2	-9	53*	72*	35	36
Cc1cccnc1Nc1nc(-c2ccccn2)cs1	512	12	-10	74*	84*	97*	92*
CCOC(=O)Cc1csc(NC(=O)c2cccc(OC)c2)n1	296	17	-4	44	x	x	x
SMILES	T cell HTS	NALP1 inh	A1 inh	NALP3 yeast inh	NALP3 confirm	Casp1 ASC ctr	NALP3 yeast rt
O=C(COc1cc2oc(=O)c3c(c2cc1Cl)CCCC3)N1C[C@H]2C[C@@H](C1)c1cccc(=O)n1C2	147	33	0	7	x	x	x
Cc1cccc(N2C(=O)/C(=C/c3ccccn3)SC2=S)c1	159	21	0	16	x	x	x
CC(C)n1nc(C(=O)Nc2cccc(S(=O)(=O)N3CCOCC3)c2)c2ccccc2c1=O	293	x	-1	11	x	x	x
c1ccc2c(c1)CCN(c1nc3cc4c(cc3s1)OCO4)C2	573	15	-7	56*	52*	42	40
Cc1cc([N+](=O)[O-])cc(/C=N\NC(=O)C2COc3ccccc3O2)c1O (stereo not given)	250	-19	-4	51*	70*	78*	69*
C(=C\c1nc2ccccc2[nH]1)/c1ccccc1	563	-6	-7	61*	84*	60*	57*
CCOc1ccc(N(CC(=O)Nc2cc(OC)cc(OC)c2)S(=O)(=O)c2c(C)[nH]c(=O)[nH]c2=O)cc1	580	24	0	-3	x	x	x
O=Cc1cn(-c2ccccc2)nc1-c1ccccc1	158	-23	0	60*	72*	60*	53*
CC(=O)N1c2ccccc2CCc2ccc([N+](=O)[O-])cc21	287	9	0	1	x	x	x
CC1CCc2c(N3CCC(O)CC3)c(F)cc3c(=O)c(C(=O)O)cn1c23 (stereo not given)	305	x	-1	2	x	x	x
COc1ccccc1CNC(=O)COC(=O)c1ccc(C)c(S(=O)(=O)N2CCOCC2)c1	327	x	-1	12	x	x	x
O=C(N/N=C/c1ccccc1)c1c(O)c2ccccc2[nH]c1=O	149	7	-3	55*	65*	x	x
C[C@@]12CCC3[C@@](CCC4[C@@]3(C)CCC[C@@]4(C)C(=O)NCc3ccccc3)(CC1=O)C2 (stereo not given in full)	435	x	2	52*	54*	47	45
O=C1CSC(=S)N1c1cccc(O)c1	197	96*	0	92*	93*	99*	96*
COc1ccccc1NS(=O)(=O)c1ccc(C(=O)NCC(c2cccs2)N2CCOCC2)cc1 (stereo not given)	500	x	0	11	x	x	x
C=Cc1ncc(OC)c2c1[nH]c1ccccc12	271	x	0	60*	74*	81*	64*
O=C(/C=C/c1ccccc1Br)c1ccc2c(c1)OCO2	i	-2	-5	62*	60*	20	29
CC1(C)COC(/C=C/c2cccc([N+](=O)[O-])c2)=N1	331	11	-1	55*	62*	74*	57*
Cc1ccc(CNC(=O)COc2ccc(S(=O)(=O)N3CCOCC3)cc2)cc1	213	x	1	23	x	x	x
O=S1(=O)CCOCCCN1Cc1ccccc1	332	16	0	16	x	x	x
CC(C)Oc1ccc(C(=O)Nc2ccc(S(=O)(=O)N3CCN(C)CC3)cc2)cc1	212	7	0	7	x	x	x
CSc1ccc(-c2cc(=O)c3ccccc3o2)cc1	559	35	-1	62*	63*	53*	62*
CCOC(=O)N1CCN(C(=O)COC(=O)c2oc3ccc(OC)cc3c2C)CC1	218	8	-1	7	x	x	x
COc1cc(OC)cc(C(=O)O/N=C(\N)c2ccncc2)c1	0	24	0	6	x	x	x
CC1(C)[C@@H](O)CC[C@]2(C)C3C(O)C=C4[C@H]5C[C@@](C)(CO)CC[C@]5(C)CC[C@]4(C)[C@]3(C)CC[C@@H]12 (stereo not given in full)	451	x	1	62*	70*	64*	50*
CC1CCN(c2ncnc3c2cnn3-c2ccccc2)CC1	324	20	-3	53*	60*	47	38
O=C(Nc1ccc(-c2nc3ccccc3o2)cc1)C1CCCO1 (stereo not given)	931	8	-14	55*	72*	60*	41

Source: PubChem BioAssay (several laboratories)
